Compound activity from PubChem.
AHR act = human AHR activation; P35869; AHR-responsive luciferase reporter cells, luminescence; activation, % at 5 µM; 320,000 tested, 2.5% active; AID 2796; in the data active = activation above about 47%;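 also: 0% = vehicle wells and 100% = reference agonist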
SR-BI DiI inh = blocks mouse SR-BI lipid uptake from DiI-HDL; ldlA[mSR-BI] CHO cells, DiI-HDL uptake fluorescence, 3 h; inhibition, % at 12.5 µM; 320,000 tested, 0.96% active; AID 488896;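 active = mean replicate inhibition of at least 70% and a set share of replicates each scoring 70 or more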;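 also: 0% = median of neutral control wells and 100% = median of positive control wells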
Target sequence (Q61009 whole entry, looked up): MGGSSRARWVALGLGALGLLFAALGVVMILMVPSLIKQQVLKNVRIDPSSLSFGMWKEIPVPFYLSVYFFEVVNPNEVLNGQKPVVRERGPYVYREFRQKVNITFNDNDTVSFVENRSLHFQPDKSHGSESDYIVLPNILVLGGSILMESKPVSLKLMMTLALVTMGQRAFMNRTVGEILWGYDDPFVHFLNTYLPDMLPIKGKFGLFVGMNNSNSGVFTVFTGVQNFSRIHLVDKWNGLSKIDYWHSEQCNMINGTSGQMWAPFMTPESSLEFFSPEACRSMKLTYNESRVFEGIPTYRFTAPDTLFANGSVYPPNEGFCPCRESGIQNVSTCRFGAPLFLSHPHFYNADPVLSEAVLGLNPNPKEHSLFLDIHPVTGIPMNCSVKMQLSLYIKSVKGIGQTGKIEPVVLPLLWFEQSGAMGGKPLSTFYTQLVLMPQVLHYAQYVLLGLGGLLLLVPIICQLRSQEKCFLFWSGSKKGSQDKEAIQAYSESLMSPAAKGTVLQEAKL
Yeast superoxide = lowers age-related superoxide in aged yeast cells; S. cerevisiae aged cells, superoxide DHE fluorescence; hits give low values; superoxide response (% of plate mean), % at 10 µM; 330,000 tested, 0.18% active;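 active = superoxide response under a set limit, about three screen SD below normal, cut at about 65% in these data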;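 also: yeast aged for seven days with compound at 30 °C before DHE staining; 100% = average MFI of all compound-treated wells on the plate with controls excluded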
SR-BI uptake up = activators of SR-BI mediated HDL lipid uptake | AID 504775 | activation, % at 12.5 µM | 320,000 tested, 0.096% active | CHO ldlA[mSR-BI] cells, DiI-HDL uptake fluorescence, 3 h; 100 = double the neutral-control signal;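 active = mean replicate activation of at least 60% and every replicate at or above 60%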;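 also: 0% = median plate neutral-control signal and 100% = twice that signal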
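Material: SR-BI-overexpressing, LDLR-lacking CHO cells | Dosing: Single compound concentration, delivered by pin transfer | Probe or stimulus: Labelled HDL, 10 µg/mL | Signal: Bottom-read cell fluorescence after medium removal, ex 550/em 595 nm | Schedule: 3 h, 37 °C | Evaluation: HDL uptake via cellular fluorescence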
SMARCA2 act = SMARCA2 function activation, primary screen | AID 652017 | activation, % at 9.1 µM | MG213 cells, MMTV-luciferase reporter, dexamethasone, overnight | 370,000 tested, 1% active; in the data active = activation above about 7.8%;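 also: 0% = vehicle wells and 100% = reference activator wells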
Lipid droplet = modulators of hepatic lipid droplet formation. AML12 mouse hepatocytes, oleate lipid droplets, BODIPY imaging. inhibition, % at 6.5 µM. 240,000 tested, 0.4% active. AID 1656;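 active = lipid droplet intensity inhibited by at least 50%, with more than 500 cells counted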
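Assay system: AML12 hepatocytes (mouse); Probe or stimulus: oleic acid at 100 µM to induce lipid droplet formation; Dosing: compound at 6.5 µM only; Schedule: compound with oleate, overnight; Detection: fluorescence imaging, 20x objective, two fields per well; Measure: % inhibition of lipid droplet signal.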
SMARCA2 conf = confirmation of SMARCA2 (BRM) function activators; shares compounds with SMARCA2 act; MG213 cells, MMTV-luciferase with dexamethasone, luminescence, overnight; MG213 cells expressing E1A, Rb sequestered; DMSO wells 0%, reference activator 100%; activation, % at 9.1 µM; 3,500 tested, 30% active;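 active = activation above its plate's cutoff, the mean activation of tested wells plus 3 SD, cut at about 7.9% in these data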
GAL4-VP16 Luc = GAL4-VP16 reporter activation counter-screen; 3,500 tested, 41% active; HEK293 GAL4-VP16 pG5luc reporter, luciferase luminescence; scaled: DMSO wells 0%, SAHA wells 100%; shares compounds with SMARCA2 act; AID 686939; activation, % at 9.1 µM;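 active = activation above the solvent-only control well mean plus 3 SD, averaged across control plates, cut at about 5.2% in these data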
The depositor's hits bear a star. Hits are enriched below; roughly 4.3% of the tested compounds scored in any of these assays.

For O=C(c1cccc(F)c1)N1CCCC(c2nc(-c3cccs3)no2)C1 (stereo unspecified) the results were SMARCA2 act -1.
Screening CCC(C(=O)Nc1ccccc1N1CCCC1)c1cccc(Cl)c1 (stereo unspecified) returned SMARCA2 act -2.
`COC(=O)[C@]12C[C@H](CC(=O)N3CCOCC3)C(=O)N(Cc3cccc4ccccc34)C1=C[C@H](C1CCCC1)O[C@@H]2C` gave SMARCA2 act -2.
Screening COC(=O)[C@]12C[C@H](CC(=O)NCc3ccccc3)C(=O)N(Cc3ccccc3)C1=C[C@H](C(C)(C)C)O[C@@H]2C returned SMARCA2 act -2.
`COc1ccc(-c2cc(-c3ccc(F)cc3)nc(N3CCN(C)CC3)n2)cc1` gave AHR act 4, SR-BI DiI inh 18, Yeast superoxide 79, SR-BI uptake up -18 and SMARCA2 act -4.
Cc1cc(C(=O)OCC(=O)c2ccc3c(c2)OCCO3)c(C)o1 was read as AHR act 0, SR-BI DiI inh 4, Yeast superoxide 107, SR-BI uptake up -4, SMARCA2 act 8.1*, SMARCA2 conf 7 and GAL4-VP16 Luc 2.
`CSc1nc(Cl)cc(Nc2ccc(O)cc2)n1` gave AHR act 10, SR-BI DiI inh 27, Yeast superoxide 106, SR-BI uptake up -27, SMARCA2 act 14*, Lipid droplet -8, SMARCA2 conf 6 and GAL4-VP16 Luc 4.
`COc1ccc(CCNC(=O)C(=O)N/N=C/c2cccs2)cc1OC` gave AHR act 4, SR-BI DiI inh 23, Yeast superoxide 105, SR-BI uptake up -23, SMARCA2 act 14*, Lipid droplet -10, SMARCA2 conf -1 and GAL4-VP16 Luc -1.
O=C(NNS(=O)(=O)c1ccccc1)c1cc2cc3ccccc3nc2s1 was read as AHR act 36, SR-BI DiI inh 1, Yeast superoxide 89, SR-BI uptake up -1 and SMARCA2 act 0.
O=C(Nc1nnc(SCC(=O)N2CCCc3ccccc32)s1)c1ccccc1 was read as AHR act 11, SR-BI DiI inh -10, Yeast superoxide 108, SR-BI uptake up 10, SMARCA2 act 10*, Lipid droplet 8, SMARCA2 conf 2 and GAL4-VP16 Luc 8.0*.
`C=CCCC1CN(Cc2ccc(OC)cc2)S(=O)(=O)c2c(cccc2N2CCCCC2)O1` (stereo unspecified) gave SMARCA2 act -3.
For COc1ccc(OC)c(S(=O)(=O)N(CCc2ccc(OC)c(OC)c2)Cc2cccs2)c1 the results were SMARCA2 act -4.
For C#CCN1CC(N(C)CCOC(=O)c2occ3ccccc23)CS1(=O)=O (stereo unspecified) the results were SMARCA2 act 4.
COc1ccc(-c2cc(NC=O)c3ncc(-c4ccc(OC)c(OC)c4)n3c2)c(OC)c1 was read as SMARCA2 act 11*, SMARCA2 conf 17* and GAL4-VP16 Luc 11*.
O=C(CSC1=NNC(c2ccccn2)S1)Nc1ccccc1 (stereo unspecified) was read as AHR act 1, SR-BI DiI inh 15, Yeast superoxide 108, SR-BI uptake up -15, SMARCA2 act 3 and Lipid droplet -21.
For Nc1ccccc1/C=C/c1ccccc1N the results were SR-BI DiI inh 28, SR-BI uptake up -28, SMARCA2 act 9.9*, SMARCA2 conf 14* and GAL4-VP16 Luc 10*.
O=C(COc1ccccc1Cl)NC(=S)Nc1ccccc1N1CCCC1 was read as AHR act 21, SR-BI DiI inh 49, Yeast superoxide 81, SR-BI uptake up -49, SMARCA2 act 11*, Lipid droplet 2, SMARCA2 conf -3 and GAL4-VP16 Luc 0.
Screening C/C(=N/NC(=O)c1ccc2c(c1)OCO2)c1ccc(NC(=O)c2ccc(F)cc2)cc1 returned SR-BI DiI inh 47, Yeast superoxide 100, SR-BI uptake up -47, SMARCA2 act 8.3*, Lipid droplet 8, SMARCA2 conf 6 and GAL4-VP16 Luc 7.2*.
Screening CC1(C)CC(=O)C=C(C#CC2CC2)C1 returned SMARCA2 act 1.
Cc1ccccc1-c1nsc(SCC(=O)Nc2ccc3c(c2)OCO3)n1 was read as AHR act 14, SR-BI DiI inh -9, Yeast superoxide 94, SR-BI uptake up 9, SMARCA2 act 2 and Lipid droplet -3.
For Cn1ccc(C(=O)N/N=C/c2c[nH]c3ccccc23)n1 the results were AHR act 42, Yeast superoxide 101, SMARCA2 act 16*, Lipid droplet -4, SMARCA2 conf 8.0* and GAL4-VP16 Luc 4.
Cc1ccc(NC(=O)c2cc([N+](=O)[O-])ccc2N2CCOCC2)cc1C was read as AHR act 8, SR-BI DiI inh 50, Yeast superoxide 106, SMARCA2 act 8.1*, Lipid droplet -22, SMARCA2 conf -5 and GAL4-VP16 Luc 1.
COc1ccc([C@H]2N[C@]3(CCCN(Cc4ccco4)C3=O)[C@H]3C(=O)N(Cc4ccccc4)C(=O)[C@@H]23)cc1 was read as SMARCA2 act 9.0*, SMARCA2 conf -4 and GAL4-VP16 Luc 0.
For CCOC(=O)[C@@H]1CSCCS(=O)(=O)N1C(=O)[C@H](CCSC)NC(=O)OC(C)(C)C the results were SMARCA2 act -2.
COc1cccc(-c2cc(NC=O)c3ncc(-c4ccc(OC)c(OC)c4)n3c2)c1 was read as SMARCA2 act 12*, SMARCA2 conf 11* and GAL4-VP16 Luc 5.
Screening CCOc1cccc(/C=C(/C#N)c2nc3ccccc3[nH]2)c1OCC(=O)O returned AHR act 14, SR-BI DiI inh -25, Yeast superoxide 98, SR-BI uptake up 25, SMARCA2 act 0 and Lipid droplet 3.
Screening C[C@@H]1CNCCN1c1ccc(N2CCS(=O)(=O)CC2)c(C#N)c1 returned SMARCA2 act 0.
